Test results as given in ChEMBL document CHEMBL1148218, “Structures of new beta-carboline-type alkaloids with antiallergic effects from Stellaria dichotoma(1,2)” (J Nat Prod, 2004).
pIC50: −log10 of the molar value. Counter-ions that a name gives are not always drawn.

Experiments:
[1] = tested on: RBL-2H3; assay: Inhibition of beta-hexosaminidase in anti-DNP IgE sensitized rat RBL2H3 cells at 100 uM after 10 mins; assay type: functional; details: RBL-2H3, 10 min
Summary of the method: (§1)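 IgE-sensitized RBL-2H3 cells (2 × 10^5/well) in Siraganian buffer with 5.6 mM glucose, 1 mM CaCl2, 0.1% BSA, 10 min at 37 °C; sample in DMSO (final 0.1%) added for 10 min, then DNP-BSA (final 10 μg/mL). After 10 min supernatant reacted with 1 mM p-nitrophenyl-N-acetyl-β-D-glucosaminide, pH 4.5, 37 °C, 1 h; stopped at pH 10, A405. Percent inhibition; IC50 determined graphically.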

[2] = tested on: RBL-2H3; assay: Inhibition of beta-hexosaminidase in anti-DNP IgE sensitized rat RBL2H3 cells after 10 mins; assay type: functional, cell-based; details: RBL-2H3, 10 min; summary of the method: as §1
[3] = tested on: RBL-2H3; assay: Inhibition of anti-DNP IgE-induced TNFalpha production in rat RBL2H3 cells after 4 hrs by ELISA; assay type: functional, cell-based; details: RBL-2H3, 4 h
Summary of the method: (§2)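 RBL-2H3 cells (2 × 10^5/well in MEM) sensitized with anti-DNP IgE, then stimulated with DNP-BSA antigen in presence of sample; TNF-α and IL-4 in medium measured 4 h later by rat ELISA. Percent inhibition calculated; IC50 read graphically.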

[4] = tested on: RBL-2H3; assay: Inhibition of anti-DNP IgE-induced IL4 production in rat RBL2H3 cells after 4 hrs by ELISA; assay type: functional, cell-based; details: RBL-2H3, 4 h; summary of the method: as §2
[5] = tested on: Mus musculus; assay: Antiallergic activity in ddY mouse ear at 200 mg/kg, po by passive cutaneous anaphylaxis reaction; assay type: functional

Row | SMILES | inhibition at 100 µM [1] [%] | further results
1 | CCC(O)c1cc(OC)c2c(c1)OCO2 (configuration not stated) | 1.2 | –
2 | COc1ccc(CCC(=O)O)cc1OC | 2.3 | –
3 | O=Cc1ccc(CO)[nH]1 | 8.5 | –
4 | O=Cc1ccc(CO)o1 [AES-103] | 3.4 | –
5 | COc1cc(C(C)=O)ccc1O [APOCYNIN] | 2.3 | –
6 | C[C@H](O)c1nc(C(=O)O)cc2c1[nH]c1ccccc12 [DICHOTOMINE A] | 5.9 | –
7 | O=C(O)c1cc2c([nH]c3ccccc32)c([C@@H](O)CO)n1 [DICHOTOMINE B] | 1.2 | –
8 | COC(=O)c1cc2c([nH]c3ccccc32)c([C@@H](O)CO)n1 [DICHOTOMINE C] | 89.2 | pIC50 [2]: 4.21; pIC50 [3]: 4.72; pIC50 [4]: 4.82
9 | CCCCOC(=O)c1cc2c([nH]c3ccccc32)c([C@@H](O)CO)n1 [DICHOTOMINE D] | 11.2 | –
10 | CN1CCC(=C2c3ccccc3CC(=O)c3sccc32)CC1 [KETOTIFEN FUMARATE] | – | pIC50 [2]: 3.66
11 | COc1ccc(/C=C/C(=O)Nc2ccccc2C(=O)O)cc1OC [TRANILAST] | – | inhibition in vivo at 200 mg/kg [5]: 72.4%; pIC50 [2]: 3.31
12 | COc1cc(C(=O)O)ccc1O [VANILLIC ACID] | 8.4 | –
13 | COc1cc(C=O)ccc1O [VANILLIN] | 5.9 | –
